Results from different studies.
Each line is one published result; the experiments were not run side by side.
Effect on: cell growth or viability

COC(=O)[C@@H]1[C@@H](c2ccccc2)[C@]2(c3ccc(OC)cc3)Oc3cc(OC)cc(OC)c3[C@@]23N=C(C)N[C@@]13O  CC50 (HepG2; MTT; 24 h): 0.0658 µM
CCC/C=C/C=C/C(=O)O[C@H]1/C(=C/C(=O)OC)C[C@H]2C[C@H]([C@@H](C)O)OC(=O)C[C@H](O)C[C@@H]3C[C@H](OC(C)=O)C(C)(C)[C@](O)(C[C@@H]4C/C(=C/C(=O)OC)C[C@H](/C=C/C(C)(C)[C@]1(O)O2)O4)O3  CC50 (BGM; MTS; 5 days): ~100 µM
CC(C)(C)C(O)C(Oc1ccc(-c2ccccc2)cc1)n1cncn1 (centres unmarked)  CC50 (Huh-7; MTT; 24 h): > 400 µM
CC(C)[C@H](N)C(=O)N1CCC[C@H]1B(O)O  viability (HEK-293T; ATP luminescence; 60 µM, 5 days): 97%
CCCCCCCCCCOc1cc2c(O)c(C(=O)OCC)cnc2cc1OCC  IC50 (Huh-7; 72 h): > 100 µM
CCOC(=O)CCc1ccccc1OP(=O)(OC[C@H]1O[C@@H](n2cnc3c(N)nc(N)nc32)[C@](C)(O)[C@@H]1O)Oc1ccccc1CCC(=O)OCC  CC50 (Huh-7; replicon): > 10 µM
CC(C)(CO)C(=O)SCCOP(=O)(NCc1ccccc1)OC[C@H]1O[C@@H](n2cnc3c(=O)[nH]c(N)nc32)[C@](C)(O)[C@@H]1O (mixture of isomers)  CC50 (Huh-7; replicon): > 10 µM
O=c1c(O[C@@H]2O[C@H](CO)[C@@H](O)[C@H](O)[C@H]2O)c(-c2ccc(O)cc2)oc2cc(O)cc(O)c12  IC50 (HepG2; WST-1): 37.8 µM
